Data: ChEMBL document CHEMBL5247578, “Effective synthesis of benzimidazoles-imidazo[1,2-a]pyrazine conjugates: A comparative study of mono-and bis-benzimidazoles for antitumor activity” (Eur J Med Chem, 2019)

Columns and labels:
Calf thymus DNA = assay: Binding affinity to calf thymus DNA assessed as quenching constant at temperature of 298 K by fluorescence spectroscopic method; type: nucleic-acid assay; conditions: Bos taurus
HEK293 = assay: Cytotoxicity against human HEK293 cells assessed as reduction in cell viability at 0.000001 M incubated for 48 hrs by MTT colorimetric assay relative to control; type: toxicity, cell-based; conditions: hek293, 48 h, 1 µM
PC-3 = assay: Antiproliferative activity against human PC-3 cells assessed as cell growth inhibition by measuring lethal concentration incubated for 48 hrs by sulforhodamine B assay; type: functional; conditions: read-out: LC50 (the source's name)
UO-31 = assay: Antiproliferative activity against human UO-31 cells assessed as cell growth inhibition by measuring lethal concentration incubated for 48 hrs by sulforhodamine B assay; type: functional; conditions: read-out: LC50 (the source's name)
How it was run: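 NCI-60 five-dose screen (10^-4 to 10^-8 M, 10-fold dilutions; DMSO stocks). Cells in RPMI 1640 with 5% FBS and 2 mM L-glutamine, preincubated 24 h, then exposed 48 h at 37 °C, 5% CO2. Fixed with cold TCA, stained with 0.4% SRB, absorbance read at 515 nm. Time-zero plates used as reference. LC50 taken from [(Ti-Tz)/Tz]×100 […].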

NCI-H322M [1] = assay: Antiproliferative activity against human NCI-H322M cells assessed as cell growth inhibition by measuring lethal concentration incubated for 48 hrs by sulforhodamine B assay; type: functional; conditions: read-out: LC50 (the source's name)
TK-10 = assay: Growth inhibition against human TK-10 cells assessed as total growth inhibitory concentration incubated for 48 hrs by sulforhodamine B assay; type: functional
OVCAR-8 = assay: Growth inhibition against human OVCAR-8 cells assessed as total growth inhibitory concentration incubated for 48 hrs by sulforhodamine B assay; type: functional
UACC-257 = assay: Growth inhibition against human UACC-257 cells assessed as total growth inhibitory concentration incubated for 48 hrs by sulforhodamine B assay; type: functional
HCC 2998 = assay: Growth inhibition against human HCC 2998 cells assessed as total growth inhibitory concentration incubated for 48 hrs by sulforhodamine B assay; type: functional
NCI-H322M [2] = assay: Growth inhibition against human NCI-H322M cells assessed as total growth inhibitory concentration incubated for 48 hrs by sulforhodamine B assay; type: functional
CCRF-CEM = assay: Growth inhibition against human CCRF-CEM cells assessed as total growth inhibitory concentration incubated for 48 hrs by sulforhodamine B assay; type: functional
ACHN = assay: Growth inhibition against human ACHN cells incubated for 48 hrs by sulforhodamine B assay; type: functional
SK-OV-3 [3] = assay: Growth inhibition against human SK-OV-3 cells incubated for 48 hrs by sulforhodamine B assay; type: functional
SW-620 [4] = assay: Growth inhibition against human SW620 cells incubated for 48 hrs by sulforhodamine B assay; type: functional
KM12 = assay: Growth inhibition against human KM12 cells incubated for 48 hrs by sulforhodamine B assay; type: functional
COLO 205 = assay: Growth inhibition against human COLO 205 cells incubated for 48 hrs by sulforhodamine B assay; type: functional
BT-549 = assay: Antiproliferative activity against human BT-549 cells assessed as cell growth at 0.00000001 M incubated for 48 hrs by SRB assay relative to control; type: functional; conditions: dose 10 nM, read-out: Activity
How it was run: (§1)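 NCI-60 five-dose screen over 10^-4–10^-8 M (10-fold dilutions). Cells grown in RPMI 1640 with 5% FBS and 2 mM L-glutamine, seeded at 5,000–40,000 cells/well and preincubated 24 h. Drug from DMSO stock, 48 h at 37 °C, 5% CO2. Adherent cells TCA-fixed and stained with 0.4% SRB; A515 read. Percent growth = (Ti−Tz)/(C−Tz)×100, or (Ti−Tz)/Tz×100 when Ti<Tz.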

NCI-H460 = assay: Antiproliferative activity against human NCI-H460 cells assessed as cell growth at 0.0000001 M incubated for 48 hrs by SRB assay relative to control; type: functional; conditions: dose 100 nM, read-out: Activity
SW-620 [5] = assay: Antiproliferative activity against human SW620 cells assessed as cell growth at 0.0000001 M incubated for 48 hrs by SRB assay relative to control; type: functional; conditions: dose 100 nM, read-out: Activity
IGROV-1 = assay: Antiproliferative activity against human IGROV-1 cells assessed as cell growth at 0.0000001 M incubated for 48 hrs by SRB assay relative to control; type: functional; conditions: dose 100 nM, read-out: Activity
OVCAR-5 = assay: Antiproliferative activity against human OVCAR-5 cells assessed as cell growth at 0.0000001 M incubated for 48 hrs by SRB assay relative to control; type: functional; conditions: dose 100 nM, read-out: Activity
NCI/ADR-RES = assay: Antiproliferative activity against human NCI/ADR-RES cells assessed as cell growth at 0.0000001 M incubated for 48 hrs by SRB assay relative to control; type: functional; conditions: dose 100 nM, read-out: Activity
SK-OV-3 [6] = assay: Antiproliferative activity against human SK-OV-3 cells assessed as cell growth at 0.0000001 M incubated for 48 hrs by SRB assay relative to control; type: functional; conditions: dose 100 nM, read-out: Activity
RPMI-8226 [7] = assay: Antiproliferative activity against human RPMI-8226 cells assessed as cell growth at 0.000001 M incubated for 48 hrs by SRB assay relative to control; type: functional; conditions: read-out: Activity
EKVX = assay: Antiproliferative activity against human EKVX cells assessed as cell growth at 0.00001 M incubated for 48 hrs by SRB assay relative to control; type: functional; conditions: read-out: Activity
How it was run: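 NCI-60 five-dose screen (10^-4 to 10^-8 M). Cells grown in RPMI 1640 with 5% FBS and 2 mM L-glutamine, plated at 5,000-40,000 cells/well and preincubated 24 h. Drug given from DMSO stock, then 48 h at 37 °C, 5% CO2. For adherent lines, cells fixed with cold TCA, SRB-stained and read at 515 nm. Percent growth taken against time-zero and untreated control.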

U-251 = assay: Antiproliferative activity against human U-251 cells assessed as cell growth at 0.00001 M incubated for 48 hrs by SRB assay relative to control; type: functional; conditions: read-out: Activity
A498 = assay: Antiproliferative activity against human A498 cells assessed as cell growth at 0.00001 M incubated for 48 hrs by SRB assay relative to control; type: functional; conditions: read-out: Activity; how it was run: as §1
RXF 393 = assay: Antiproliferative activity against human RXF 393 cells assessed as cell growth at 0.00001 M incubated for 48 hrs by SRB assay relative to control; type: functional; conditions: read-out: Activity
RPMI-8226 [8] = assay: Antiproliferative activity against human RPMI-8226 cells assessed as cell growth at 0.0001 M incubated for 48 hrs by SRB assay relative to control; type: functional; conditions: read-out: Activity
A549 = assay: Antiproliferative activity against human A549 cells assessed as cell growth at 0.0001 M incubated for 48 hrs by SRB assay relative to control; type: functional; conditions: read-out: Activity; how it was run: as §1
SF-268 = assay: Antiproliferative activity against human SF-268 cells assessed as cell growth at 0.0001 M incubated for 48 hrs by SRB assay relative to control; type: functional; conditions: read-out: Activity
786-0 = assay: Antiproliferative activity against human 786-0 cells assessed as cell growth at 0.0001 M incubated for 48 hrs by SRB assay relative to control; type: functional; conditions: read-out: Activity; how it was run: as §1
CAKI-1 = assay: Antiproliferative activity against human CAKI-1 cells assessed as cell growth at 0.0001 M incubated for 48 hrs by SRB assay relative to control; type: functional; conditions: read-out: Activity; how it was run: as §1

SMILES	Kq (Calf thymus DNA)	Activity (HEK293) [%]	CC50 (PC-3) [µM]	CC50 (UO-31) [µM]	CC50 (NCI-H322M [1]) [µM]	TGI (TK-10) [µM]	TGI (OVCAR-8) [µM]	TGI (UACC-257) [µM]	TGI (HCC 2998) [µM]	TGI (NCI-H322M [2]) [µM]	TGI (CCRF-CEM) [µM]	GI50 (ACHN) [µM]	GI50 (SK-OV-3 [3]) [µM]	GI50 (SW-620 [4]) [µM]	GI50 (KM12) [µM]	GI50 (COLO 205) [µM]	growth at 0.01 µM (BT-549) [%]	growth at 0.1 µM (NCI-H460) [%]	growth at 0.1 µM (SW-620 [5]) [%]	growth at 0.1 µM (IGROV-1) [%]	further results
COc1ccc(-c2cn3ccnc3c(-c3ccc4ncn(C5CCCCC5)c4c3)n2)cc1	4.65 10^12/M/s	15.07	> 100	> 100	> 100	68.9	> 100	> 100	> 100	> 100	> 100	0.692	0.508	0.734	1.35	2.22	8	107	99	90	growth at 0.1 µM (OVCAR-5): 90%; growth at 0.1 µM (NCI/ADR-RES): 94%; growth at 0.1 µM (SK-OV-3 [6]): 88%; growth at 1 µM (RPMI-8226 [7]): 86%; growth at 10 µM (EKVX): 25%; growth at 10 µM (U-251): 14%; growth at 10 µM (A498): 8%; growth at 10 µM (RXF 393): -2%; growth at 100 µM (RPMI-8226 [8]): 15%; growth at 100 µM (A549): 16%; growth at 100 µM (SF-268): 29%; growth at 100 µM (786-0): 2%; growth at 100 µM (CAKI-1): 26%
c1ccc(Cn2cnc3ccc(-c4nc(-c5ccc6c(c5)ncn6C5CCCCC5)cn5ccnc45)cc32)cc1	1.19 10^12/M/s	14.11	> 100	> 100	> 100	> 100	6.54	4.31	3.41	> 100	> 100	3.08	2.53	3.4	2.09	1.88	85	108	105	93	growth at 0.1 µM (OVCAR-5): 89%; growth at 0.1 µM (NCI/ADR-RES): 97%; growth at 0.1 µM (SK-OV-3 [6]): 95%; growth at 1 µM (RPMI-8226 [7]): 55%; growth at 10 µM (EKVX): -31%; growth at 10 µM (U-251): -27%; growth at 10 µM (A498): -79%; growth at 10 µM (RXF 393): -79%; growth at 100 µM (RPMI-8226 [8]): -33%; growth at 100 µM (A549): -40%; growth at 100 µM (SF-268): 5%; growth at 100 µM (786-0): 4%; growth at 100 µM (CAKI-1): 23%
